Test results reported in ChEMBL document CHEMBL1128437, “Derivatives of 17-phenyl-18,19,20-trinorprostaglandin F2 alpha isopropyl ester: potential antiglaucoma agents” (J Med Chem, 1995).
“And” between values parts separate entries of the source, which are not always exact repeats. Identical values can stand only once.

Key:
[1] = species on record: Felis catus; assay: The maximal difference in […] pupil diameter between treated and control eyes. The effect was tested in cats at a dose of 10.0 (ug/eye); assay type: functional
Summary of the method: (§1)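 Trained female cats, 2–3 kg, were dosed unilaterally with one 20 µL topical drop of drug in 0.9% NaCl/0.5% polysorbate 80, with vehicle in the contralateral eye. Horizontal pupil diameter was measured with a millimetre ruler under constant 10 lux illumination before dosing and at 1, 3, 6 and 23 h. Reported as maximal treated–control difference or as area between curves, per animal.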

[2] = species on record: Felis catus; assay: The mean area between curves for pupil diameter between treated and control eyes. The effect was tested in cats at a dose of 10.0 (ug/eye); assay type: functional; summary of the method: as §1
[3] = species on record: Felis catus; assay: The mean area between curves for pupil diameter between treated and control eyes. The effect was tested in cats at a dose of 1.0 (ug/eye); assay type: functional; summary of the method: as §1
[4] = species on record: Felis catus; assay: The maximal difference in Intraocular Pressure (IOP) between treated and control eyes. The effect was tested in cats at a dose of 1.0 (ug/eye); assay type: functional
Summary of the method: (§2)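 Domestic female cats, 2–3 kg, trained for IOP measurement. One eye received a topical drop (20 µL) of drug in 0.9% NaCl with 0.5% polysorbate 80; the other eye received vehicle. IOP was read by pneumatonometer under oxibuprocain local anaesthesia before dosing and at 1, 3, 6 and 23 h. The maximal treated-minus-control difference was taken. Area between curves is the treated-eye AUC minus control-eye AUC, per animal.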

[5] = species on record: Felis catus; assay: The mean area between curves for Intraocular Pressure (IOP) measured in treated and control eyes. The effect was tested in cats at a dose of 10.0 (ug/eye); assay type: functional; summary of the method: as §2
[6] = species on record: Felis catus; assay: The maximal difference in Intraocular Pressure (IOP) between treated and control eyes. The effect was tested in cats at a dose of 10.0 (ug/eye); assay type: functional; summary of the method: as §2
[7] = species on record: Oryctolagus cuniculus; assay: The maximal difference in conjunctival hyperemia between treated and control eyes. The effect was tested in rabbit at a dose of 0.5 (ug/eye)
[8] = species on record: Felis catus; assay: The mean area between curves for Intraocular Pressure (IOP) measured in treated and control eyes. The effect was tested in cats at a dose of 1.0 (ug/eye); assay type: functional; summary of the method: as §2
[9] = species on record: Felis catus; assay: The maximal difference in […] pupil diameter between treated and control eyes. The effect was tested in cats at a dose of 1.0 (ug/eye); assay type: functional; summary of the method: as §1
[10] = species on record: Oryctolagus cuniculus; assay: The mean area between curves for conjunctival hyperemia between treated and control eyes. The effect was tested in rabbit at a dose of 0.5 (ug/eye)
[11] = species on record: Felis catus; assay: Concentration giving half-maximal contraction of the cat iris sphincter muscle was determined in vitro; assay type: functional
Summary of the method: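 Compounds were tested as hydrolysed free acids on isolated cat iris sphincter in organ baths. Bath solution was bicarbonate physiological saline with glucose plus indomethacin 2.8 × 10⁻⁶ M, atropine 10⁻⁷ M and propranolol 10⁻⁶ M. Resting tension was 150 mg, with at least 30 min equilibration. Cumulative dosing was at 5–10 min intervals. Isometric contraction was normalised to each tissue's maximum, averaged over four preparations, and fitted with a Hill equation for EC50.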

[12] = test system: Monkey; assay: The mean area between curves for Intraocular Pressure (IOP) measured in treated and control eyes. The effect was tested in monkey at a dose of 3.0 (ug/eye); assay type: functional, Cercopithecidae
Summary of the method: (§3)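 Cynomolgus monkeys trained for IOP measurement were sedated with ketamine (2–3 mg/kg) for transport and seated in restraint chairs under oxibuprocain local anaesthesia. One eye received a 10 µL drop of drug in 0.9% NaCl/0.5% polysorbate 80; the fellow eye received vehicle. IOP was read by pneumatonometer calibrated for monkey eyes before dosing and at 1, 2, 4 and 6 h. Matched-pair t test, n = 6.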

[13] = species on record: Felis catus; assay: The mean ocular irritation in the treated eyes. An arbitrary scale of from 0 to 3 was used, 0 indicates absence of irritation and 3 complete closure of the lids. The effect was tested in cats at a dose of 1.0 (ug/eye); assay type: functional
Summary of the method: (§4)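 Ocular irritation was scored in the treated eye of trained female cats, 2–3 kg. Drug was given as one topical 20 µL drop in 0.9% NaCl with 0.5% polysorbate 80. The contralateral eye got vehicle only.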

[14] = test system: Monkey; assay: The maximal difference in Intraocular Pressure (IOP) measured in treated and control eyes. The effect was tested in monkey at a dose of 3.0 (ug/eye); assay type: functional, Cercopithecidae; summary of the method: as §3
[15] = species on record: Felis catus; assay: The mean ocular irritation in the treated eyes. An arbitrary scale of from 0 to 3 was used, 0 indicates absence of irritation and 3 complete closure of the lids. The effect was tested in cats at a dose of 3.0 (ug/eye); assay type: functional; summary of the method: as §4
[16] = species on record: Felis catus; assay: The maximal difference in […] pupil diameter between treated and control eyes. The effect was tested in cats at a dose of 3.0 (ug/eye); assay type: functional; summary of the method: as §1
[17] = species on record: Felis catus; assay: The mean area between curves for Intraocular Pressure (IOP) measured in treated and control eyes. The effect was tested in cats at a dose of 3.0 (ug/eye); assay type: functional; summary of the method: as §2
[18] = species on record: Felis catus; assay: The mean ocular irritation in the treated eyes. An arbitrary scale of from 0 to 3 was used, 0 indicates absence of irritation and 3 complete closure of the lids. The effect was tested in cats at a dose of 10.0 (ug/eye); assay type: functional; summary of the method: as §4
[19] = species on record: Felis catus; assay: The maximal difference in Intraocular Pressure (IOP) between treated and control eyes. The effect was tested in cats at a dose of 3.0 (ug/eye); assay type: functional; summary of the method: as §2
[20] = species on record: Felis catus; assay: The mean area between curves for pupil diameter between treated and control eyes. The effect was tested in cats at a dose of 3.0 (ug/eye); assay type: functional; summary of the method: as §1

SMILES | P ABC [3] | Imax [4] | Hmax [7] | I ABC [8] | Pmax [9] | H ABC [10] | EC50 ([11]; Felis catus, Sphincter muscle) | I ABC [12] | Irritation [13] | Imax [14] | also measured
CC(C)OC(=O)CCC/C=C\C[C@@H]1[C@@H](/C=C/[C@H](O)CCc2ccc(-c3ccccc3)cc2)[C@H](O)C[C@@H]1O | 1.8 | <-1 mmHg | <0.5 | -8.3 | 0.5 mm | 0.7 | – | – | – | – | Pmax [1]: < -0.8 mm; P ABC [2]: -3.8; I ABC [5]: -2; Imax [6]: -0.3 mmHg
O=C(O)CCC/C=C\C[C@@H]1[C@@H](/C=C/C(O)CCc2ccccc2)[C@H](O)C[C@@H]1O (some centres not stated) | – | – | – | – | – | – | 0.71 nM | – | – | – | –
CC(=O)c1ccc(CC[C@H](O)/C=C/[C@@H]2[C@@H](C/C=C\CCCC(=O)OC(C)C)[C@@H](O)C[C@H]2O)cc1 | 1.4 | -0.3 mmHg | -0.2 | -4.3 | 0.2 mm | -0.5 | – | <-10 | 0 arbitrary units | <-2.3 mmHg | –
CC(C)OC(=O)CCC/C=C\C[C@@H]1[C@@H](/C=C/[C@@H](O)CCc2cccc(Br)c2)[C@H](O)C[C@@H]1O | <-99 | -1 mmHg | <1.5 | -12.9 | < 6.3 mm | 4.8 | – | -6.5 | 0.2 arbitrary units | -2 mmHg | Pmax [1]: < -6.7 mm; P ABC [2]: <-138; Irritation [15]: 0.3 arbitrary units; Pmax [16]: < -6.8 mm; I ABC [5]: <-49; Imax [6]: <-3.3 mmHg; I ABC [17]: -42.5; Irritation [18]: 0.2 arbitrary units; Imax [19]: -2.7 mmHg; P ABC [20]: <-125
Cc1ccc(CCC(O)/C=C/[C@@H]2[C@@H](C/C=C\CCCC(=O)O)[C@@H](O)C[C@H]2O)cc1 (some centres not stated) | – | – | – | – | – | – | 40 nM | – | – | – | –
CC(C)OC(=O)CCC/C=C\C[C@@H]1[C@@H](/C=C/[C@H](O)CCc2cccc(Br)c2)[C@H](O)C[C@@H]1O | <-50.3 | <1.2 mmHg | <1.2 | 0.2 | < -3.8 mm | <2 | – | -6 | 0 arbitrary units | -1.4 mmHg | Irritation [15]: 0 arbitrary units; Pmax [16]: < -5.3 mm; I ABC [17]: -6.2; Imax [19]: -2 mmHg; P ABC [20]: <-71
CC(C)OC(=O)CCC/C=C\C[C@@H]1[C@@H](/C=C/[C@@H](O)CCc2ccc(-c3cccs3)cc2)[C@H](O)C[C@@H]1O | -2.2 | <-4.2 mmHg | 0.3 | -84 | < -0.9 mm | 0 | – | 6.5 | 0.4 arbitrary units | <1.5 mmHg | –
Cc1cccc(CCC(O)/C=C/[C@@H]2[C@@H](C/C=C\CCCC(=O)O)[C@@H](O)C[C@H]2O)c1 (some centres not stated) | – | – | – | – | – | – | 4.3 nM | – | – | – | –
O=C(O)CCC/C=C\C[C@@H]1[C@@H](/C=C/C(O)CCc2cccc(Br)c2)[C@H](O)C[C@@H]1O (some centres not stated) | – | – | – | – | – | – | – | – | – | – | EC50 [11]: 33 nM and 4.9 nM
CC(=O)c1cccc(CC[C@H](O)/C=C/[C@@H]2[C@@H](C/C=C\CCCC(=O)OC(C)C)[C@@H](O)C[C@H]2O)c1 | <-30 | 0.7 mmHg | -0.1 | 7.1 | < -1.8 mm | 0 | – | <-12.3 | 1.3 arbitrary units | <-2.8 mmHg | –
CCCCC[C@H](O)/C=C/[C@@H]1[C@@H](C/C=C\CCCC(=O)O)[C@@H](O)C[C@H]1O [DINOPROST] | – | – | – | – | – | – | 6.7 nM | – | – | – | –
O=C(O)CCC/C=C\C[C@@H]1[C@@H](/C=C/[C@@H](O)CCc2ccc(Br)cc2)[C@H](O)C[C@@H]1O | – | – | – | – | – | – | 35 nM | – | – | – | –
O=C(O)CCC/C=C\C[C@@H]1[C@@H](/C=C/[C@H](O)CCc2ccc(Br)cc2)[C@H](O)C[C@@H]1O | – | – | – | – | – | – | 2100 nM | – | – | – | –
